# PubChem BioAssay AID720508 (The Scripps Research Institute Molecular Screening Center, 2013)
# About 500 (0.14%) of roughly 370,000 compounds were called active.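 The calls were made as follows: active = inhibition above the mean of compounds falling within the control limits plus 3 SD of them (cut at about 14% in these data); inactive = the rest.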 The sample as a whole holds a higher share of actives than the screen did.
# Biological target: Fibrinogen beta chain (Homo sapiens) (UniProt P02675)
# Experiment: inhibitors of Tn7 peptide binding to fibrin DD(E), primary screen, biochemical, fluorescence polarization, human fibrin, Tn7 probe (AID 720508);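 also: 0% = plate median of compound wells and 100% = 10 µM Aha-Tn7 peptide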
# Details: FP displacement of FITC-Tn7 peptide from fibrin DD(E); at 8.3 µM; active compounds read high; 0% = median of compound wells per plate
# In short: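 Test system: human clot-derived fibrin DD(E) complex / Quantity: 2 µM final DD(E) protein / Incubation: 10 min plus 3 h, room temperature / Measured by: fluorescence polarization / Benchmarks: high control of 10 µM Aha-Tn7 peptide / Replicates: singlicate testing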
# Sequence of Fibrinogen beta chain (Homo sapiens) (P02675 whole entry, looked up): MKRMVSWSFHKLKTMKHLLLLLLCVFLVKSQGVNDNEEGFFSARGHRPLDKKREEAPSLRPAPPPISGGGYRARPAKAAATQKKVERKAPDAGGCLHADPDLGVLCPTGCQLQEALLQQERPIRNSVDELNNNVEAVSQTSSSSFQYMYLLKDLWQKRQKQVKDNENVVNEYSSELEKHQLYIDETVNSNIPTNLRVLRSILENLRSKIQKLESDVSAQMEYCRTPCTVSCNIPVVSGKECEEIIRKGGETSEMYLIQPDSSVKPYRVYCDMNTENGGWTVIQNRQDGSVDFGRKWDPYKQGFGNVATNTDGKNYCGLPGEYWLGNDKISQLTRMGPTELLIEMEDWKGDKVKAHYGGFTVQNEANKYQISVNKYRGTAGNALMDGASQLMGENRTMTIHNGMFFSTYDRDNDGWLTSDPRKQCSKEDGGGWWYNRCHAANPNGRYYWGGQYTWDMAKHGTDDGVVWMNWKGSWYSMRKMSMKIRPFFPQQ
row,Compound,inhibition
1,Cc1cc(Cl)ccc1C(=O)C1CCCN(C(=O)c2ccc3c(c2)OCO3)C1 (centres undefined),-13.3% (inactive)
2,CC(C)CCN1CCN=C1N(C)C,-8.21% (inactive)
3,CCn1c(C)nc2c1C(=O)c1ccccc1C2=O,-6.92% (inactive)
4,COc1ccccc1-c1sc2ccccc2c1C#CC1(O)CCCCC1,1.77% (inactive)
5,O=C(/C=C/c1ccc([N+](=O)[O-])cc1)NCCSCc1ccco1,1.56% (inactive)
6,COC(=O)CNc1nc(Cl)nc(N2CCC(C)CC2)n1,7.41% (inactive)
7,Cn1c(=O)[nH]c(=O)c2c1nc(CN1CCN(c3ccccc3F)CC1)n2CCc1ccccc1,6.89% (inactive)
8,COc1cc(OC)cc(C(=O)NNC(=O)CNC(=O)c2ccc(Br)o2)c1,3.03% (inactive)
9,CCOC(=O)C1(S(=O)(=O)c2ccc(Cl)cc2)CCN(Cc2ccccc2)CC1,7.42% (inactive)
10,CC(C)[C@H](NC(=O)N1CCn2c1nc1ccccc12)C(=O)NCc1ccc2c(c1)OCO2,1.52% (inactive)
11,CC(C)[C@@H](C(=O)OCC(=O)c1ccc2c(c1)NC(=O)CO2)N1C(=O)c2ccccc2C1=O,-6.7% (inactive)
12,C[C@H](CO)N1C[C@H](C)[C@@H](CN(C)S(=O)(=O)c2ccc(F)cc2)Oc2ccc(NC(=O)CCC(F)(F)F)cc2C1=O,-0.61% (inactive)
13,COc1cc(C(=O)NN(CCC#N)C2=NS(=O)(=O)c3ccccc32)cc(OC)c1OC,-4.12% (inactive)
14,Cc1ccc(C)c(NS(=O)(=O)c2c(C)[nH]c(C)c2C(=O)N2CCCCC2)c1,-9.23% (inactive)
15,COc1cccc(N2CC(NS(=O)(=O)c3ccc(Cl)cc3)CC2=O)c1 (centres undefined),-2.23% (inactive)
16,Cc1ccc(S(=O)(=O)CC(=O)Nc2sc(C)c(C)c2C(N)=O)cc1,-0.13% (inactive)
17,O=C(COC(=O)c1ccc(N2CCCC2=O)cc1)c1ccc(OC(F)F)cc1,-9.52% (inactive)
18,CCOC(=O)c1ccc(NC(=O)c2c(NCc3ccccc3)[nH]c(=O)[nH]c2=O)cc1,1.03% (inactive)
19,COc1ccccc1C(=O)N1CCN=C1SCc1cccnc1,3.49% (inactive)
20,CC[C@@H]1CCCCc2ccccc2[C@@H](C(=O)C[C@H](O)CC(C)=O)OC1=O,1.6% (inactive)

row,Compound,inhibition
1,NC1=NC(=O)C(Cc2cccc(Cl)c2)S1 (centres undefined),2.82% (inactive)
2,Cc1cc(C)cc(N(CCC#N)C(=O)CN2C(=O)NC3(CCCC3)C2=O)c1,-4.5% (inactive)
3,CCOC(=O)C=Cc1ccc(C(=O)OCC)[nH]1,-0.66% (inactive)
4,COc1ccc(C)cc1NC(=S)N1CCOCC1,-0.49% (inactive)
5,Cc1nn(C)cc1N1C(=O)c2cccc3c(N)ccc(c23)C1=O,28.7% (active)
6,CCOC(=O)c1ccc(NC(=O)c2ccc(NC(=O)C3CCCO3)cc2)cc1 (centres undefined),8.18% (inactive)
7,O=S(=O)(NCC1CCCO1)c1cnc(Cl)c(Cl)c1 (centres undefined),0.79% (inactive)
8,CCCCNC(=O)C[C@@H]1C[C@@]2(C(=O)OCC)CCC=C2N(Cc2cccc3ccccc23)C1=O,-3.28% (inactive)
9,CN1CCc2ccccc2C1Cc1ccccc1NC(=O)c1sc2ccccc2c1Cl (centres undefined),-2.71% (inactive)
10,CCC1CCCCN1C(=S)Nc1ccc(SC(F)F)cc1 (centres undefined),5.34% (inactive)
11,Cc1ccc(OCc2nc(C#N)c(N3CCCC3)o2)cc1,0.61% (inactive)
12,COc1ccc(-n2c(SCC(=O)Nc3sc4c(c3C#N)CCCC4)nnc2-c2ccc(O)cc2)cc1,-4.29% (inactive)
13,CCC(C)N1CC(=O)N2Cc3[nH]c4ccccc4c3C[C@H]2C1=O (some centres undefined),-0.72% (inactive)
14,O=[N+]([O-])/C=C/c1ccc2c(ccn2Cc2ccccc2)c1,0.19% (inactive)
15,COc1ccc(Br)c2c1C(=O)CC2,-5.83% (inactive)
16,COCc1cc(=O)n2[nH]c(C)c(-c3ccccc3)c2n1,-2.38% (inactive)
17,CN(C)S(=O)(=O)c1ccc(N/C=C(\[N+](=O)[O-])S(=O)(=O)c2ccccc2)cc1,-0.82% (inactive)
18,O=C(NC1CCCCN(Cc2cccc(C(F)(F)F)c2)C1=O)c1ccccc1I (centres undefined),2.66% (inactive)
19,OCCn1c(-c2ccccc2)csc1=Nc1ccccc1,5.44% (inactive)
20,O=C(CSc1nnc(-c2ccccn2)n1-c1ccc(Cl)cc1)Nc1ccccc1-c1ccccc1,14% (active)

row,Compound,inhibition
1,CN1c2ccc(C=O)c3c(C=O)ccc(c23)N(C)C1(C)C,16.9% (active)
2,O=C(Nc1ccc2c(c1)OCO2)c1sc2cc(Cl)ccc2c1Cl,6.59% (inactive)
3,Cc1ccc(N(C(=O)C(F)(F)F)C(C(=O)NC2CCCCC2)c2ccncc2)cc1C (centres undefined),5.16% (inactive)
4,O=C(COC(=O)CNS(=O)(=O)c1ccccc1)NC12CC3CC(CC(C3)C1)C2,2.98% (inactive)
5,CCOc1ccc(Nc2oc(Cc3ccccc3)nc2C#N)cc1,14.8% (active)
6,Cc1nn(C)c(C)c1S(=O)(=O)N1CCc2ccccc21,-4.06% (inactive)
7,c1cc(-c2nn[nH]n2)ccc1CN1CCCCC1,14.4% (active)
8,O=C(COC(=O)c1ccccc1NC(=O)c1ccco1)Nc1ccc2c(c1)OC(F)(F)O2,-0.79% (inactive)
9,N#CCSc1ccccc1NC(=O)CN1C(=O)NC(CCc2ccccc2)C1=O (centres undefined),-8.31% (inactive)
10,O=C(CCN1C(=O)c2ccncc2C1=O)Nc1cc(F)ccc1F,6.34% (inactive)
11,COc1cc(OC)cc(C(=O)NCC(=O)OCc2csc(-c3ccccc3)n2)c1,1.99% (inactive)
12,CCO[C@H]1OC(C(=O)N2CCN(Cc3ccccc3)CC2)=C[C@@H](c2cn(C(C)=O)c3ccccc23)[C@@H]1CCCO,7% (inactive)
13,Cn1c(=O)cc(OCCCC(=O)N2CCN(c3ccccn3)CC2)c2ccccc21,2.1% (inactive)
14,Cc1cc(C(=O)COc2ccc(Br)cc2F)c(C)n1C1CC1,1.64% (inactive)
15,CCCNC(=O)C(=O)Nc1cc2c3c(c1)CCC(=O)N3CCC2,0.54% (inactive)
16,COc1ccc(-n2c(SCC(=O)Nc3ccccc3-c3ccccc3)nnc2-c2cccnc2)cc1,6.88% (inactive)
17,CC1(C)C/C(=C(/C#N)C(N)=O)CCO1,-4% (inactive)
18,OC(c1nc2ccc(F)cc2[nH]1)C(O)c1nc2ccc(F)cc2[nH]1 (centres undefined),-4.03% (inactive)
19,COc1cc(OC)c(C(=S)N2CCCC2)cc1OC,2.99% (inactive)
